Test results reported in ChEMBL document CHEMBL5247578, “Effective synthesis of benzimidazoles-imidazo[1,2-a]pyrazine conjugates: A comparative study of mono-and bis-benzimidazoles for antitumor activity” (Eur J Med Chem, 2019).

What was measured:
OVCAR-4 [1] = test: Antiproliferative activity against human OVCAR-4 cells assessed as cell growth at 0.0001 M incubated for 48 hrs by SRB assay relative to control; format: functional; conditions: read-out: Activity
LOX IMVI [2] = test: Antiproliferative activity against human LOX IMVI cells assessed as cell growth at 0.000001 M incubated for 48 hrs by SRB assay relative to control; format: functional; conditions: read-out: Activity
OVCAR-8 [3] = test: Antiproliferative activity against human OVCAR-8 cells assessed as cell growth at 0.0000001 M incubated for 48 hrs by SRB assay relative to control; format: functional; conditions: dose 100 nM, read-out: Activity
OVCAR-3 = test: Growth inhibition against human OVCAR-3 cells incubated for 48 hrs by sulforhodamine B assay; format: functional
NCI-H23 [4] = test: Antiproliferative activity against human NCI-H23 cells assessed as cell growth at 0.0000001 M incubated for 48 hrs by SRB assay relative to control; format: functional; conditions: dose 100 nM, read-out: Activity
CCRF-CEM = test: Antiproliferative activity against human CCRF-CEM cells assessed as cell growth at 0.00000001 M incubated for 48 hrs by SRB assay relative to control; format: functional; conditions: dose 10 nM, read-out: Activity
Outline: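 NCI-60 five-dose screen over 10^-4–10^-8 M (10-fold dilutions). Cells grown in RPMI 1640 with 5% FBS and 2 mM L-glutamine, seeded at 5,000–40,000 cells/well and preincubated 24 h. Drug from DMSO stock, 48 h at 37 °C, 5% CO2. Adherent cells TCA-fixed and stained with 0.4% SRB; A515 read. Percent growth = (Ti−Tz)/(C−Tz)×100, or (Ti−Tz)/Tz×100 when Ti<Tz.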

SNB-19 [5] = test: Antiproliferative activity against human SNB-19 cells assessed as cell growth at 0.000001 M incubated for 48 hrs by SRB assay relative to control; format: functional; conditions: read-out: Activity
NCI-H23 [6] = test: Antiproliferative activity against human NCI-H23 cells assessed as cell growth at 0.00001 M incubated for 48 hrs by SRB assay relative to control; format: functional; conditions: read-out: Activity
COLO 205 = test: Growth inhibition against human COLO 205 cells incubated for 48 hrs by sulforhodamine B assay; format: functional
SNB-19 [7] = test: Antiproliferative activity against human SNB-19 cells assessed as cell growth at 0.00001 M incubated for 48 hrs by SRB assay relative to control; format: functional; conditions: read-out: Activity
OVCAR-8 [8] = test: Growth inhibition against human OVCAR-8 cells incubated for 48 hrs by sulforhodamine B assay; format: functional
OVCAR-4 [9] = test: Antiproliferative activity against human OVCAR-4 cells assessed as cell growth at 0.0000001 M incubated for 48 hrs by SRB assay relative to control; format: functional; conditions: dose 100 nM, read-out: Activity
U-251 [10] = test: Antiproliferative activity against human U-251 cells assessed as cell growth at 0.000001 M incubated for 48 hrs by SRB assay relative to control; format: functional; conditions: read-out: Activity
LOX IMVI [11] = test: Growth inhibition against human LOX IMVI cells incubated for 48 hrs by sulforhodamine B assay; format: functional
RXF 393 = test: Antiproliferative activity against human RXF 393 cells assessed as cell growth at 0.0000001 M incubated for 48 hrs by SRB assay relative to control; format: functional; conditions: dose 100 nM, read-out: Activity
U-251 [12] = test: Antiproliferative activity against human U-251 cells assessed as cell growth at 0.0000001 M incubated for 48 hrs by SRB assay relative to control; format: functional; conditions: dose 100 nM, read-out: Activity
SN12C = test: Antiproliferative activity against human SN12C cells assessed as cell growth at 0.00001 M incubated for 48 hrs by SRB assay relative to control; format: functional; conditions: read-out: Activity
TK-10 = test: Growth inhibition against human TK-10 cells assessed as total growth inhibitory concentration incubated for 48 hrs by sulforhodamine B assay; format: functional
OVCAR-4 [13] = test: Antiproliferative activity against human OVCAR-4 cells assessed as cell growth at 0.000001 M incubated for 48 hrs by SRB assay relative to control; format: functional; conditions: read-out: Activity
UACC-257 [14] = test: Antiproliferative activity against human UACC-257 cells assessed as cell growth at 0.00001 M incubated for 48 hrs by SRB assay relative to control; format: functional; conditions: read-out: Activity
Malme-3M [15] = test: Antiproliferative activity against human Malme-3M cells assessed as cell growth inhibition by measuring lethal concentration incubated for 48 hrs by sulforhodamine B assay; format: functional; conditions: read-out: LC50 (the source's name)
Malme-3M [16] = test: Antiproliferative activity against human Malme-3M cells assessed as cell growth at 0.000001 M incubated for 48 hrs by SRB assay relative to control; format: functional; conditions: read-out: Activity
Calf thymus DNA = test: Binding affinity to calf thymus DNA assessed as DNA intercalation by measuring change in melting temperature at 10 uM by thermal denaturation assay; format: nucleic-acid assay; conditions: Bos taurus
HOP-92 [17] = test: Growth inhibition against human HOP-92 cells assessed as total growth inhibitory concentration incubated for 48 hrs by sulforhodamine B assay; format: functional
MCF7 [18] = test: Antiproliferative activity against human MCF7 cells assessed as cell growth inhibition by measuring lethal concentration incubated for 48 hrs by sulforhodamine B assay; format: functional; conditions: read-out: LC50 (the source's name)
DU-145 = test: Antiproliferative activity against human DU-145 cells assessed as cell growth at 0.00001 M incubated for 48 hrs by SRB assay relative to control; format: functional; conditions: read-out: Activity
Outline: (§1)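 NCI-60 five-dose screen (10^-4 to 10^-8 M). Cells grown in RPMI 1640 with 5% FBS and 2 mM L-glutamine, plated at 5,000-40,000 cells/well and preincubated 24 h. Drug given from DMSO stock, then 48 h at 37 °C, 5% CO2. For adherent lines, cells fixed with cold TCA, SRB-stained and read at 515 nm. Percent growth taken against time-zero and untreated control.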

Hs-578T = test: Growth inhibition against human Hs-578T cells incubated for 48 hrs by sulforhodamine B assay; format: functional
HOP-92 [19] = test: Antiproliferative activity against human HOP-92 cells assessed as cell growth at 0.0000001 M incubated for 48 hrs by SRB assay relative to control; format: functional; conditions: dose 100 nM, read-out: Activity; outline: as §1
MCF7 [20] = test: Growth inhibition against human MCF7 cells assessed as total growth inhibitory concentration incubated for 48 hrs by sulforhodamine B assay; format: functional
Albumin = Albumin (Bos taurus, UniProt P02769); test: Binding affinity to bovine serum albumin assessed as Stern-Volmer quenching constant by fluorescence spectroscopic method; conditions: cattle
UACC-257 [21] = test: Antiproliferative activity against human UACC-257 cells assessed as cell growth at 0.000001 M incubated for 48 hrs by SRB assay relative to control; format: functional; conditions: read-out: Activity
NCI-H226 = test: Antiproliferative activity against human NCI-H226 cells assessed as cell growth at 0.000001 M incubated for 48 hrs by SRB assay relative to control; format: functional; conditions: read-out: Activity
HOP-62 = test: Antiproliferative activity against human HOP-62 cells assessed as cell growth inhibition by measuring lethal concentration incubated for 48 hrs by sulforhodamine B assay; format: functional; conditions: read-out: LC50 (the source's name)
MCF7 [22] = test: Antiproliferative activity against human MCF7 cells assessed as cell growth at 0.00000001 M incubated for 48 hrs by SRB assay relative to control; format: functional; conditions: dose 10 nM, read-out: Activity
MOLT-4 = test: Growth inhibition against human MOLT-4 cells incubated for 48 hrs by sulforhodamine B assay; format: functional

Sequence of Albumin (P02769 whole entry): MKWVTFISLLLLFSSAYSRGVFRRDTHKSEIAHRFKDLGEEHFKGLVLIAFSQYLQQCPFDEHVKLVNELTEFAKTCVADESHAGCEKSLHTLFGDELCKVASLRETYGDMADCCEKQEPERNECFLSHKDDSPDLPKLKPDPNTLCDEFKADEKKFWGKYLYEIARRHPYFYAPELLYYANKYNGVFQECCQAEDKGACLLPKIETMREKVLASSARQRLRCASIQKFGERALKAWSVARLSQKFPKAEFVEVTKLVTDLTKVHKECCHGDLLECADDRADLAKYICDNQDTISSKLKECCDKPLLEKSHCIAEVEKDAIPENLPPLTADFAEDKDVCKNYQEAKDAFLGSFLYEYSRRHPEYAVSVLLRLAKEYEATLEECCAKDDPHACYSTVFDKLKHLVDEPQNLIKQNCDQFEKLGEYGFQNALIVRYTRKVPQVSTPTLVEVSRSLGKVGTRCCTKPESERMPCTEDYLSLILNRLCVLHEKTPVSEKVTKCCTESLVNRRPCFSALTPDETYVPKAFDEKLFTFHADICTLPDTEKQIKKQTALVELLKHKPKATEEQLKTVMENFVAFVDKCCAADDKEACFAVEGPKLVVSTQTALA

| SMILES | growth at 100 µM (OVCAR-4 [1]) [%] | growth at 1 µM (LOX IMVI [2]) [%] | growth at 0.1 µM (OVCAR-8 [3]) [%] | GI50 (OVCAR-3) [nM] | growth at 0.1 µM (NCI-H23 [4]) [%] | growth at 0.01 µM (CCRF-CEM) [%] | growth at 1 µM (SNB-19 [5]) [%] | growth at 10 µM (NCI-H23 [6]) [%] | GI50 (COLO 205) [nM] | growth at 10 µM (SNB-19 [7]) [%] | GI50 (OVCAR-8 [8]) [nM] | growth at 0.1 µM (OVCAR-4 [9]) [%] | growth at 1 µM (U-251 [10]) [%] | GI50 (LOX IMVI [11]) [nM] | growth at 0.1 µM (RXF 393) [%] | growth at 0.1 µM (U-251 [12]) [%] | growth at 10 µM (SN12C) [%] | TGI (TK-10) [nM] | growth at 1 µM (OVCAR-4 [13]) [%] | growth at 10 µM (UACC-257 [14]) [%] | further results |
| --- | --- | --- | --- | --- | --- | --- | --- | --- | --- | --- | --- | --- | --- | --- | --- | --- | --- | --- | --- | --- | --- |
| c1ccc(Cn2cnc3ccc(-c4nc(-c5ccc6c(c5)ncn6C5CCCCC5)cn5ccnc45)cc32)cc1 | 14 | 88 | 114 | 2270 | 93 | 100 | 93 | -46 | 1880 | 28 | 2600 | 98 | 83 | 1640 | 105 | 107 | -32 | > 100000 | 96 | -64 | CC50 (Malme-3M [15]): > 100000 nM; growth at 1 µM (Malme-3M [16]): 91%; ΔTm (Calf thymus DNA): 12 °C; TGI (HOP-92 [17]): 2620 nM; CC50 (MCF7 [18]): > 100000 nM; growth at 10 µM (DU-145): 4%; GI50 (Hs-578T): 2710 nM; growth at 0.1 µM (HOP-92 [19]): 98%; TGI (MCF7 [20]): > 100000 nM; KSV (Albumin): 1.14 10^5/M; growth at 1 µM (UACC-257 [21]): 112%; growth at 1 µM (NCI-H226): 95%; CC50 (HOP-62): > 100000 nM; growth at 0.01 µM (MCF7 [22]): 86%; GI50 (MOLT-4): 1670 nM |
| COc1ccc(-c2cn3ccnc3c(-c3ccc4ncn(C5CCCCC5)c4c3)n2)cc1 | 57 | 44 | 106 | 411 | 95 | 106 | 45 | 13 | 2220 | 22 | 3160 | 96 | 69 | 741 | 104 | 104 | 16 | 68900 | 84 | 60 | CC50 (Malme-3M [15]): > 100000 nM; growth at 1 µM (Malme-3M [16]): 53%; ΔTm (Calf thymus DNA): 22 °C; TGI (HOP-92 [17]): > 100000 nM; CC50 (MCF7 [18]): > 100000 nM; growth at 10 µM (DU-145): 14%; GI50 (Hs-578T): 1160 nM; growth at 0.1 µM (HOP-92 [19]): 94%; TGI (MCF7 [20]): > 100000 nM; KSV (Albumin): 1.16 10^5/M; growth at 1 µM (UACC-257 [21]): 69%; growth at 1 µM (NCI-H226): 73%; CC50 (HOP-62): > 100000 nM; growth at 0.01 µM (MCF7 [22]): 88%; GI50 (MOLT-4): 2660 nM |
